The results in this text go back to ChEMBL document CHEMBL1139060, “4-[6-(2-Aminoethyl)naphthalen-2-yl]benzonitriles are potent histamine H3 receptor antagonists with high CNS penetration” (Bioorg Med Chem Lett, 2007).

The structures appear in SMILES notation. pKi: −log10 of the molar value.

Series [1] deals with Histamine H3 receptor (Homo sapiens, UniProt Q9Y5N1). The experiment in a line: Displacement of [3H]N-alpha-methylhistamine from human cloned histamine H3 receptor expressed in C6 cells. The format is cell-based. An outline of the steps: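 Radioligand displacement with [3H]N-α-methylhistamine on membranes from C6 cells carrying cloned human H3R. Ki derived from pKi.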
Sequence of Histamine H3 receptor (Homo sapiens, UniProt Q9Y5N1) (Q9Y5N1 whole entry): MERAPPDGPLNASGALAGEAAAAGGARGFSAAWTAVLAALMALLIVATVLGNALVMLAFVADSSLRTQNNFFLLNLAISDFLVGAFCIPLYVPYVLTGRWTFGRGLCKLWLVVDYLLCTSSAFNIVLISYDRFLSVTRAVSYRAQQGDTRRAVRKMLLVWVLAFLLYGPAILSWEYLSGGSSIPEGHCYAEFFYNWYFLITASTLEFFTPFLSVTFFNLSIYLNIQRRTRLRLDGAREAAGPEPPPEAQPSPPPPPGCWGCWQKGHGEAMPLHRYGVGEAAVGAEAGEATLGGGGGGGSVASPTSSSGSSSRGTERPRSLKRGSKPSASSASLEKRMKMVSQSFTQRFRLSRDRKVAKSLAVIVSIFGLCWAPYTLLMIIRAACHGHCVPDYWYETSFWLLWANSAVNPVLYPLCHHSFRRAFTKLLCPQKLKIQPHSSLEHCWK
(Displacement assays read how much labelled ligand stays bound in the presence of the test substance.)

Series [2] concerns the target Histamine H3 receptor (Rattus norvegicus, UniProt Q9QYN8). The experiment in a line: Displacement of [3H]N-alpha-methylhistamine from histamine H3 receptor in rat cortical membranes. Type of series: cell membranes, Membrane. In short, it runs like this: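 Competitive binding on rat cerebral cortex membranes, displacing the radioligand [3H]N-α-methylhistamine. Ki obtained from pKi. At least 3 independent pKi determinations per compound.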

The nature of series [3]: Half life in rat at 1 mg/kg, iv. The format is ADME, organism-based. Also on record: dose 1 mg/kg, route intravenous. The conditions noted are these: in vivo.
Series [4] is described as follows: Volume of distribution in rat at terminal phase at 1 mg/kg, iv. The format is ADME, organism-based. Also on record: dose 1 mg/kg, route intravenous. The conditions noted are these: in vivo, read-out: Vbeta.
Series [5] can be described thus: AUC (0 to infinity) in rat at 1 mg/kg, iv. Type of series: ADME, organism-based. Also on record: time infinity, dose 1 mg/kg, route intravenous. The conditions noted are these: plasma.
Series [6] can be described thus: Cmax in rat at 1 mg/kg, po. Type of series: ADME, organism-based. Also noted: dose 1 mg/kg, route oral. The conditions noted are these: in vivo.
Series [7] is described as follows: Half life in rat at 1 mg/kg, po. The format is ADME, organism-based. Also noted: dose 1 mg/kg, route oral. The conditions noted are these: in vivo.
Series [8] in a line: AUC (0 to infinity) in rat at 1 mg/kg, po. Type of series: ADME, organism-based. Also noted: time infinity, dose 1 mg/kg, route oral. To be noted: plasma.
The nature of series [9]: Oral bioavailability in rat at 1 mg/kg. Type of series: ADME, organism-based. The conditions noted are these: in vivo.
Series [10] in a line: Ratio of drug level in brain to plasma in rat at 5 mg/kg, iv. Type of series: ADME, organism-based. Also on record: dose 5 mg/kg, route intravenous. An outline of the steps:
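Rats given 5 mg/kg intravenously; brain and plasma drug concentrations measured one hour after dosing and expressed as a brain-to-plasma ratio.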

Sequence of Histamine H3 receptor (Rattus norvegicus, UniProt Q9QYN8) (Q9QYN8 whole entry): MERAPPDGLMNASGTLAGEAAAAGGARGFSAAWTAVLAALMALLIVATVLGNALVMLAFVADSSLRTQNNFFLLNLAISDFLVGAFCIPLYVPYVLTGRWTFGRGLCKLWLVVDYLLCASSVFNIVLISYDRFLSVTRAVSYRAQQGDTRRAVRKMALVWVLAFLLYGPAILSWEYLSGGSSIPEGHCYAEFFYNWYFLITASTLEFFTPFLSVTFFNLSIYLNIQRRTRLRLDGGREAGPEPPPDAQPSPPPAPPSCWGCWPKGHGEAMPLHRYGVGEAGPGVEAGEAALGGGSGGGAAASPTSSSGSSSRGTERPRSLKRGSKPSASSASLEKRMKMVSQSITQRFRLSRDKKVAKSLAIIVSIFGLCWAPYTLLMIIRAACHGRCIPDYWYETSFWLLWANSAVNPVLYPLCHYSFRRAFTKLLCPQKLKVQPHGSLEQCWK

A word on the pKi: it is the Ki on a negative log10 scale, so that one unit is a factor of ten. Read a low pKi as a high Ki. With `C[C@@H]1CCCCN1CCc1ccc2cc(-c3ccc(C#N)cc3)ccc2c1`, the pKi at Histamine H3 receptor [1] was 8.06; at Histamine H3 receptor [2], 6.85.

Take `CN(C)CCc1ccc2cc(-c3ccc(C#N)cc3)ccc2c1`: the pKi at Histamine H3 receptor [1] is 8.58; at Histamine H3 receptor [2], 7.34.

For the compound `CCN(CC)CCc1ccc2cc(-c3ccc(C#N)cc3)ccc2c1`, the negative-log Ki (pKi) was 9.08 on Histamine H3 receptor [1] and 7.90 at Histamine H3 receptor [2].

As to `N#Cc1ccc(-c2ccc3cc(CCN4CC=CC4)ccc3c2)cc1`, the pKi is 8.48 on Histamine H3 receptor [1] and 7.18 at Histamine H3 receptor [2].

As for `CC[C@@H]1CCCN1CCc1ccc2cc(-c3ccc(C#N)cc3)ccc2c1`, the pKi at Histamine H3 receptor [1] was 8.06; on Histamine H3 receptor [2], 7.47.

As for `CN(CCO)CCc1ccc2cc(-c3ccc(C#N)cc3)ccc2c1`, the pKi is 7.98 on Histamine H3 receptor [1] and 6.34 at Histamine H3 receptor [2].

In the case of `C[C@H]1CCCN1CCc1ccc2cc(-c3ccc(C#N)cc3)ccc2c1`, the pKi was 9.92 on Histamine H3 receptor [1] and 8.46 on Histamine H3 receptor [2].

Regarding `N#Cc1ccc(-c2ccc3cc(CCN4CCCC4)ccc3c2)cc1`, the negative logarithm of the Ki (pKi) on Histamine H3 receptor [1] was 9.31; on Histamine H3 receptor [2], 8.19.

Consider `C[C@@H]1CCCN1CCCOc1ccc(-c2ccc(C#N)cc2)cc1`, for which the pKi at Histamine H3 receptor [1] was 9.66; on Histamine H3 receptor [2], 8.71.

The term half-life denotes how long it takes for the measured level to halve. Low readings indicate rapid decline, high ones slow decline. For orientation: AUC(0-inf) means the area under the concentration-time curve extrapolated to infinity. Lower therefore signals less exposure. The term Cmax denotes the highest concentration seen after dosing. Usually bioavailability stands for the share of a dose that reaches the circulation, judged against a reference dose that is usually intravenous. A higher bioavailability goes with good availability. The term Kp denotes the ratio of the level in a tissue or fluid to that in plasma or blood. On to `C[C@@H]1CCCN1CCc1ccc2cc(-c3ccc(C#N)cc3)ccc2c1`, for which the results for the pKi at Histamine H3 receptor [1] and on Histamine H3 receptor [2] were 9.62 and 8.61, respectively. The half-life in series [3] is 6.9 h; in series [7], 6.5 h. Moreover, the Vd in series [4] is 6 L/kg. The AUC(0-inf) was 1640 ng·h/mL in series [5] and 890 ng·h/mL in [8]. For the same compound, the concentration in [6] peaked (Cmax) at 48 ng/mL. The same compound returned a bioavailability in series [9] of 55%. Moreover, the Kp in [10] was 72.

`CC(C)C1CCCN1CCc1ccc2cc(-c3ccc(C#N)cc3)ccc2c1` (stereo unspecified): the figures for the pKi on Histamine H3 receptor [1] and at Histamine H3 receptor [2] were 7.56 and 6.63, respectively.

Consider `CC(C)CC1CCCN1CCc1ccc2cc(-c3ccc(C#N)cc3)ccc2c1` (stereo unspecified), for which the pKi on Histamine H3 receptor [1] was 6.56; at Histamine H3 receptor [2], 6.33.

`N#Cc1ccc(-c2ccc3cc(CCN4CCC[C@H]4CF)ccc3c2)cc1`: the pKi on Histamine H3 receptor [1] is 9.09; on Histamine H3 receptor [2], 8.01.

Turning to `C[C@@H]1CCCN1CCc1cc2cc(-c3ccc(C#N)cc3)ccc2o1`, the half-life in [3] is 5.3 h; in series [7], 5.2 h. Moreover, the Vd in [4] is 12 L/kg. In addition, the AUC(0-inf) in series [5] worked out at 673 ng·h/mL; in series [8] it was 349 ng·h/mL. The compound further returned a Cmax in series [6] of 29 ng/mL.

As for `N#Cc1ccc(-c2ccc3cc(CCN4CCC[C@@H]4CO)ccc3c2)cc1`, the pKi at Histamine H3 receptor [1] was 8.54; at Histamine H3 receptor [2], 7.37.

For `N#Cc1ccc(-c2ccc3cc(CCN4CCC[C@H]4CO)ccc3c2)cc1`, the figures for the pKi at Histamine H3 receptor [1] and at Histamine H3 receptor [2] were 9.36 and 7.96, respectively.

As for `CN(C)[C@@H]1CCN(CCc2ccc3cc(-c4ccc(C#N)cc4)ccc3c2)C1`, the negative logarithm of the Ki (pKi) at Histamine H3 receptor [1] was 7.70; on Histamine H3 receptor [2], 7.00.

Consider `N#Cc1ccc(-c2ccc3cc(CCN4CC[C@@H](O)C4)ccc3c2)cc1`, for which the results for the pKi at Histamine H3 receptor [1] and on Histamine H3 receptor [2] were 8.81 and 7.51, respectively.

In the case of `CN(CCc1ccc2cc(-c3ccc(C#N)cc3)ccc2c1)C(C)(C)C`, the pKi at Histamine H3 receptor [1] is 8.96; on Histamine H3 receptor [2], 7.55.

For `CCN(CCc1ccc2cc(-c3ccc(C#N)cc3)ccc2c1)C(C)C`, the pKi on Histamine H3 receptor [1] is 8.34; on Histamine H3 receptor [2], 7.52.

For the compound `CC1CCCN1CCc1ccc2cc(-c3ccc(C#N)cc3)ccc2c1` (stereo unspecified), the pKi was 9.74 on Histamine H3 receptor [1] and 8.91 on Histamine H3 receptor [2].

As to `CCCN(C)CCc1ccc2cc(-c3ccc(C#N)cc3)ccc2c1`, the pKi was 8.68 on Histamine H3 receptor [1] and 7.59 on Histamine H3 receptor [2].
